Experimental data reported in article PMC5477668 (Journal of medicinal chemistry, 2017).
One block for each compound: values may come before it.

Key:
PAD1 = PAD1 inactivation kinetics; assay type: biochemical
Outline: (§1)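 Purified PAD enzyme (2.0 μM) was preincubated at 37 °C with various inactivator concentrations in 50 mM HEPES pH 7.6, 10 mM CaCl2 and 2 mM DTT. Aliquots taken over time were added to the same buffer containing 10 mM BAEE, run for 15 min, then quenched in liquid nitrogen. Citrulline was measured by COLDER. k_obs came from exponential decay fits, and k_inact and K_I from saturation fits. At least duplicate.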

PAD2 [1] = target: T1, PAD2 (Homo sapiens, UniProt Q9Y2J8); assay: PAD2 inactivation kinetics; assay type: biochemical; details: for PAD2 potency: as compared to BB-F-amidine (4a) and BB-Cl-amidine (4b); for fold increase in PAD2 potency and selectivity: relative to Cl-amidine; for PAD2-selectivity: up to, other isozyme not named; for fold decrease in PAD2 potency: compared to 30a; for fold more potent PAD2 inhibitor in vitro: than BB-Cl-amidine (4b)
T1 sequence (Q9Y2J8 whole entry): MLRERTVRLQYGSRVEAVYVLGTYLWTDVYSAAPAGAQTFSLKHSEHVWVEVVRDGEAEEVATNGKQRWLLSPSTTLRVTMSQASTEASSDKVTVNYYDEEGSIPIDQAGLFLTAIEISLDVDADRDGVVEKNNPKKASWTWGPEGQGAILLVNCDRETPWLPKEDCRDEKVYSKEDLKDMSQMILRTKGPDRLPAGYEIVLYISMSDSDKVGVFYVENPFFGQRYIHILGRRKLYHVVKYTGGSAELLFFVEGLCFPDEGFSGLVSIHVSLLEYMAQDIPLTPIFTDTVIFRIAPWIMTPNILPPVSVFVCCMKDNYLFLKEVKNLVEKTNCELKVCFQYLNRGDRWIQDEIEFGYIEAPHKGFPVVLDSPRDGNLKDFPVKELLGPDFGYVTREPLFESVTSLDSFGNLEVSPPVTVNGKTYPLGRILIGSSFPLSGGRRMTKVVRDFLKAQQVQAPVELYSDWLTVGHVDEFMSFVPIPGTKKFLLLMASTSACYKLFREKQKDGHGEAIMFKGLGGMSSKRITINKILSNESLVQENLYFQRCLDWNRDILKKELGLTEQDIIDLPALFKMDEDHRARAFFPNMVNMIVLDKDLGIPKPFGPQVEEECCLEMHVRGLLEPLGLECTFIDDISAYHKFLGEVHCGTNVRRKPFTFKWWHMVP
Outline: as §1

PAD4 = PAD4 inactivation kinetics; assay type: biochemical
Outline: as §1

PAD2 [2] = target: T1, PAD2; assay: Target engagement assay with HEK293T/PAD2 cells; assay type: cell-based
HEK293T cells = assay: Cytotoxicity study; assay type: cell-based, human; details: than BB-Cl-amidine (4b)
Outline: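 Human HEK293T cells were plated at 2.5 × 10⁶ cells/well. Next day they were exposed for 24 h to DMSO, Triton X-100, or a range of test-compound concentrations. Viability was read by XTT absorbance at 475 nm. EC50 came from an eight-point dose-response fit with range, slope factor and background terms.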

HEK293T/PAD2 cells = assay: Cellular uptake assay; assay type: in vitro ADME, human
Outline: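 HEK293T/PAD2 cells in HBS with 2 mM CaCl2 were treated with 0.5 μM ionomycin and test compound at 25 μM, as in the target engagement protocol. Cells were scraped, washed 4× with HBS, extracted in acetonitrile by sonication for 1 h at 0 °C, then cleared, filtered and analysed by LCMS. Analyte peak area was compared with the peak area of 25 μM compound injected directly.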

[3] = as compared to BB-Cl-amidine (4b)
[4] = as compared to BB-F-amidine (4a)

Structure (SMILES): N=C(CCl)NCCC[C@H](NC(=O)c1ccccc1C(=O)O)c1nc2ccccc2[nH]1 [9b]
- fold increase in PAD1 inhibition (PAD1; [3]): 1.8 fold
- PAD2 potency (PAD2 [1]): relatively unaffected
- fold increase in PAD4 inhibition (PAD4; [3]): 2.3 fold

Structure (SMILES): COc1cccc2c1nc([C@H](CCCNC(=N)CF)NC(=O)c1cccc3c1C(=O)N(C)C3)n2C [49a]
- fold increase in PAD2 potency and selectivity (PAD2 [1]): > 100 fold
- PAD2-selectivity (PAD2 [1]): up to 106 fold

Structure (SMILES): N=C(CF)NCCC[C@H](NC(=O)c1ccccc1C(=O)O)c1nc2ccccc2[nH]1 [9a]
- fold increase in PAD1 inhibition (PAD1; [4]): 18 fold
- PAD2 potency (PAD2 [1]): relatively unaffected
- fold increase in PAD4 inhibition (PAD4; [4]): 6.5 fold

Structure (SMILES): CCn1c([C@H](CCCNC(=N)CF)NC(=O)c2cccc3c2C(=O)NC3)nc2ccccc21 [16a]
- occupancy of PAD2 (PAD2 [2]; at 25 μM, HEK293T/PAD2 cells): roughly half as potent
- fold increase in PAD2 inhibition (PAD2 [1]; as compared to 9a): ~ 41 fold
- fold increase in PAD2 inhibition (PAD2 [1]; [4]): ~ 51 fold

Structure (SMILES): CCn1c([C@H](CCCNC(=N)CF)NC(=O)c2ccccc2C(=O)O)nc2ccccc21 [11a]
- fold increase in PAD2 inhibition (PAD2 [1]; [4]): 26 fold

Structure (SMILES): N=C(CF)NCCC[C@H](NC(=O)c1cccc2c1C(=O)NC2)c1nc2ccccc2[nH]1 [14a]
- fold increase in PAD2 inhibition (PAD2 [1]; as compared to 9a): ~ 7 fold
- fold increase in PAD2 inhibition (PAD2 [1]; [4]): ~ 9 fold
- fold increase in PAD4 inhibition (PAD4; as compared to 9a): ~ 1.4 fold

Structure (SMILES): N=C(CF)NCCC[C@H](NC(=O)c1ccc(-c2ccccc2)cc1)c1nc2ccccc2[nH]1 [4a]
- fold less potent in the target engagement assay (PAD2 [2]; than BB-Cl-amidine (4b)): ~ 3 fold

Now from value to compound, other results behind:

- fold decrease in PAD2 potency (PAD2 [1]): ~ 2 fold
- fold more potent PAD2 inhibitor in vitro (PAD2 [1]): 12–50 fold
Structure (SMILES): CCOc1cccc2c1nc([C@H](CCCNC(=N)CF)NC(=O)c1cccc3c1C(=O)NC3)n2C [32a]
- fold less cytotoxic (HEK293T cells): > 30 fold

- fold decrease in PAD2 potency (PAD2 [1]): ~ 2 fold
Structure (SMILES): CCOc1cccc2c1nc([C@H](CCCNC(=N)CCl)NC(=O)c1cccc3c1C(=O)NC3)n2C [32b]

- fold more potent PAD2 inhibitor in vitro (PAD2 [1]): 12–50 fold
Structure (SMILES): COc1ccc2c(c1)nc([C@H](CCCNC(=N)CF)NC(=O)c1cccc3c1C(=O)NC3)n2C [37a]
- fold less cytotoxic (HEK293T cells): > 30 fold

- fold less compound internalized by the cell (HEK293T/PAD2 cells; than unsubstituted lactams 30a, 31a, 32a, and 37a, mass spectrometry): ~ 6 fold
- fold increase in PAD2 inhibition (PAD2 [1]; [4]): > 300 fold
- fold increase in PAD2 potency and selectivity (PAD2 [1]): > 100 fold
- PAD2-selectivity (PAD2 [1]): up to 106 fold
Structure (SMILES): CCN1Cc2cccc(C(=O)N[C@@H](CCCNC(=N)CF)c3nc4c(OC)cccc4n3C)c2C1=O [41a]

- fold decrease in PAD2 potency (PAD2 [1]): 4 fold
- fold more potent PAD2 inhibitor in vitro (PAD2 [1]): 12–50 fold
Structure (SMILES): CCn1c([C@H](CCCNC(=N)CF)NC(=O)c2cccc3c2C(=O)NC3)nc2c(OC)cccc21 [31a]
- fold less cytotoxic (HEK293T cells): > 30 fold

- fold more compound able to enter HEK293T cells (HEK293T/PAD2 cells; than 41a): 6 fold
- fold increase in PAD2 potency and selectivity (PAD2 [1]): > 100 fold
- fold more potent PAD2 inhibitor in vitro (PAD2 [1]): 12–50 fold
- PAD2-selectivity (PAD2 [1]): up to 106 fold
Structure (SMILES): COc1cccc2c1nc([C@H](CCCNC(=N)CF)NC(=O)c1cccc3c1C(=O)NC3)n2C [30a]
- fold less cytotoxic (HEK293T cells): > 30 fold
